Published values collected from several papers.
Each line is one published result; the experiments were not run side by side.
Target: Dual specificity protein kinase TTK (TTK, Homo sapiens, UniProt P33981)
One construct used (P33981 1-857): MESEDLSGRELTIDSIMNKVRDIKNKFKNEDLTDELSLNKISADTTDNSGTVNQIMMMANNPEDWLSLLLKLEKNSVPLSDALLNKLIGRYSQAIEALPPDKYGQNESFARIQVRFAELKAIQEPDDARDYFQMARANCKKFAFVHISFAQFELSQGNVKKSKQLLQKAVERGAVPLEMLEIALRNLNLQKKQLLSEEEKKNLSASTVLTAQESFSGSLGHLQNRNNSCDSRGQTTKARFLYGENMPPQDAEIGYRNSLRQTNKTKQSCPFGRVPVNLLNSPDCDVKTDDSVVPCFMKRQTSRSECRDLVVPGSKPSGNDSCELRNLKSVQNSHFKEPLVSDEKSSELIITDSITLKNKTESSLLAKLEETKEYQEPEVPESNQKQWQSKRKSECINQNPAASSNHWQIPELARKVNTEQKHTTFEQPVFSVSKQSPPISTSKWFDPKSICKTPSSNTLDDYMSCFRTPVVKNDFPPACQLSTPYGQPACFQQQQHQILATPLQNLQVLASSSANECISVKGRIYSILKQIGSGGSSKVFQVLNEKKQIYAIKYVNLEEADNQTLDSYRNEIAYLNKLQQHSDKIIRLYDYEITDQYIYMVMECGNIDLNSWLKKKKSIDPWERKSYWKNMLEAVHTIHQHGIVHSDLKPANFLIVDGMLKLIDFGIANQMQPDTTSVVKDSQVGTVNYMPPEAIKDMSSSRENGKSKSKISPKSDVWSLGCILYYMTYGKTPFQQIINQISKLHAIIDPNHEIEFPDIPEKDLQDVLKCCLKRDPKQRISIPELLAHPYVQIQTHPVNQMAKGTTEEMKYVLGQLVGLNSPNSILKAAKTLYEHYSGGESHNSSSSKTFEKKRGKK

Cn1cncc1[C@@](O)(COc1ccc(C#N)cc1-c1ccc(OC(F)(F)F)cc1)c1ccc(C#N)cc1  remaining binding (cell-free assay; competition with immobilised ligand; 1 µM): 100%
Cn1cc(-c2cccc(N3CCc4c(sc5c4CC(C)(C)C5)C3=O)c2CO)cc(Nc2ccncn2)c1=O  inhibition (enzyme activity; inhibitor; 1 µM): -3%
COc1ncccc1-c1cnn2ccc(N3CCN(C(=O)OC(C)C)CC3)nc12  remaining binding (binding; competition with immobilised ligand; 1 µM): 100%
O=c1[nH]c2ccccc2n1C1CCN(Cc2ccc(-c3[nH]c4cc5ncnc5cc4nc3-c3ccccc3)cc2)CC1  remaining signal (cell-free assay; 0.5 µM): 104%
Nc1ncc(-c2nc(N3CCOCC3)nc(N3CCOCC3)n2)c(C(F)F)n1  remaining binding (binding; competition with immobilised ligand; 10 µM): 84%
CC(C)(C)c1cc(C=C(C#N)C#N)cc(Br)c1O  remaining activity (enzyme activity; inhibitor; 0.5 µM): 101%
N#CC1(c2ccccn2)CCN(Cc2cc(C(=O)O)c(=O)n3ccccc23)CC1  remaining binding (cell-free assay; competition with immobilised ligand; 1 µM): 88%
Cc1nn(C)cc1-c1nc2c(N3CCN(Cc4ccc(Cl)cc4)CC3)c(Cl)cnc2[nH]1  remaining binding (binding; competition with immobilised ligand; 1 µM): 100%
Cn1cc(-c2cc(F)cc(N3CCn4c(cc5c4CCCC5)C3=O)c2CO)cc(Nc2ccc(N3CCN(C4COC4)CC3)cn2)c1=O  inhibition (enzyme activity; inhibitor; 0.1 µM): -17%
